Test results as given in ChEMBL document CHEMBL1149436, “New bicyclic cannabinoid receptor-1 (CB1-R) antagonists” (Bioorg Med Chem Lett, 2006).
pKi: −log10 of the molar value. Active and inactive are the calls of the source. No cut-off for these calls is given here.

Key:
Cannabinoid receptor 2 = Cannabinoid receptor 2 (Homo sapiens, UniProt P34972); experiment: Binding affinity to human CB2 receptor expressed in CHOK1 cells; format: cell-based, CHO-K1
Cannabinoid receptor 1 [1] = target: T1, Cannabinoid receptor 1 (Homo sapiens, UniProt P21554); experiment: biochemical; format: cell-based, HEK293
T1 sequence (P21554 whole entry): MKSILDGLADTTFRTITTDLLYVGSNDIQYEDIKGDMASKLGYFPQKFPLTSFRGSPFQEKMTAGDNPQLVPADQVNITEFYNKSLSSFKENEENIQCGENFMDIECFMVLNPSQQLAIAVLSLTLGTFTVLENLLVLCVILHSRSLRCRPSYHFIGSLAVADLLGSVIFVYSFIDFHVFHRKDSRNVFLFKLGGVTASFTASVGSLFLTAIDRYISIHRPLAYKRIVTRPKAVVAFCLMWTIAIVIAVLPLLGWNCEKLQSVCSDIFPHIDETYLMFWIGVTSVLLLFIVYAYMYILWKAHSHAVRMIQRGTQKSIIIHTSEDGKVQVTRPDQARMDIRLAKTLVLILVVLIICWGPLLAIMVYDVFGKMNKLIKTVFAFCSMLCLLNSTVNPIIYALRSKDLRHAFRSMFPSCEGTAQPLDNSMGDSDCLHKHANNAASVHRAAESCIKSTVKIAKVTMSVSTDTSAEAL

Cannabinoid receptor 1 [2] = target: T1, Cannabinoid receptor 1; experiment: Functional activity at human CB1 receptor transfected in CHOK1 cells by [35SGTP]gammaS assay; format: cell-based, CHO-K1
Mus musculus = experiment: Ability to reverse CP-55940-stimulated responses in mice at 1 mg/kg, sc; format: functional, organism-based; design: dose 1 mg/kg
Outline: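 Mouse challenge assay from the 'tetrad': reversal of CP-55940-stimulated analgesia and hypothermia, test agent given sc.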

Rattus norvegicus [3] = experiment: Anorectic activity assessed in a fasting-induced re-feeding model in Sprague-Dawley rat at 0.3 mg/kg, po relative to control; format: functional
Outline: (§1)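 Male CD rats fasted overnight, dosed orally the next morning with suspension in 0.5% methylcellulose. Food returned 0.5 h after dosing; cumulative intake measured 1.5 h later, expressed as % change versus vehicle-treated controls.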

Rattus norvegicus [4] = experiment: Anorectic activity assessed in a fasting-induced re-feeding model in Sprague-Dawley rat at 1 mg/kg, po relative to control; format: functional; outline: as §1
Rattus norvegicus [5] = experiment: Anorectic activity assessed in a fasting-induced re-feeding model in Sprague-Dawley rat at 3 mg/kg, po relative to control; format: functional; outline: as §1
[6] = Plasma clearance in Sprague-Dawley rat at 1 mg/kg, iv; format: ADME, organism-based; design: dose 1 mg/kg, route intravenous
Outline: (§2)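 Male Sprague-Dawley rats, 1 mg/kg iv via jugular vein cannula, amorphous solid in 20% EtOH/80% CD or Transcutol P/CD depending on compound. Plasma levels by LC-MS/MS after protein precipitation.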

[7] = Volume of distribution in Sprague-Dawley rat at 1 mg/kg, iv; format: ADME, organism-based; design: dose 1 mg/kg, route intravenous; conditions: in vivo, read-out: Vdss; outline: as §2
[8] = Half life in Sprague-Dawley rat at 1 mg/kg, iv; format: ADME, organism-based; design: dose 1 mg/kg, route intravenous; conditions: in vivo; outline: as §2
[9] = Bioavailability in Sprague-Dawley rat at 1 mg/kg, iv; format: ADME, organism-based; conditions: in vivo
Outline: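 Male Sprague-Dawley rats: iv dosing 1 mg/kg via jugular cannula (20% EtOH/80% CD or Transcutol P/CD); oral dosing of crystalline solid in 0.5% methylcellulose. Plasma by LC-MS/MS after protein precipitation.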

[10] = Plasma clearance in Beagle dog at 0.5 mg/kg, iv; format: ADME, organism-based, Canis lupus familiaris; design: dose 0.5 mg/kg, route intravenous
Outline: (§3)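 Male beagle dogs, 0.5 mg/kg iv. Vehicle: 6.7% EtOH/60% CD/33.3% PEG 400 or Transcutol P, depending on compound; amorphous solid used for iv. Plasma levels by LC-MS/MS after protein precipitation.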

[11] = Volume of distribution in Beagle dog at 0.5 mg/kg, iv; format: ADME, organism-based, Canis lupus familiaris; design: dose 0.5 mg/kg, route intravenous; conditions: in vivo, read-out: Vdss; outline: as §3
[12] = Half life in Beagle dog at 0.5 mg/kg, iv; format: ADME, organism-based, Canis lupus familiaris; design: dose 0.5 mg/kg, route intravenous; conditions: in vivo; outline: as §3
Rattus norvegicus [13] = experiment: Anorectic activity assessed in a fasting-induced re-feeding model in Sprague-Dawley rat at 10 mg/kg, po relative to control; format: functional; outline: as §1

Chain of Cannabinoid receptor 2 (P34972 whole entry): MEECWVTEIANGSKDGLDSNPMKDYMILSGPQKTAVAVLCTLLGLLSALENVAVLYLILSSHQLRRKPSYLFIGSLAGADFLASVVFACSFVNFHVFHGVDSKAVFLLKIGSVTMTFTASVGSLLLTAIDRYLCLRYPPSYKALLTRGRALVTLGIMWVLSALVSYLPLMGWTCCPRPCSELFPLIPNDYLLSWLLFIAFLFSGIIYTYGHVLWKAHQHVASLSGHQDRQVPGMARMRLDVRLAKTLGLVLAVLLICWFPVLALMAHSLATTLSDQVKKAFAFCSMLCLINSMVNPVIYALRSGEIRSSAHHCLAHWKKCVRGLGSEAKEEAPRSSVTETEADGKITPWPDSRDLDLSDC

SMILES: O=c1c2nn(-c3ccccc3Cl)c(-c3ccc(Cl)cc3)c2ncn1CC(F)F
- pKi (Cannabinoid receptor 2): < 5.00

SMILES: O=c1c2nn(-c3ccccc3Cl)c(-c3ccc(Cl)cc3)c2ncn1CCF
- pKi (Cannabinoid receptor 2): < 5.00

SMILES: O=c1c2nn(-c3ccccc3Cl)c(-c3ccc(Cl)cc3)c2ncn1Cc1ccccc1
- pKi (Cannabinoid receptor 2): < 5.00

SMILES: CCCn1cnc2c(-c3ccc(Cl)cc3)n(-c3ccccc3Cl)nc2c1=O
- pKi (Cannabinoid receptor 2): < 5.00

SMILES: O=c1c2nn(-c3ccccc3Cl)c(-c3ccc(Cl)cc3)c2ncn1CCC(F)(F)F
- pKi (Cannabinoid receptor 2): < 5.00

SMILES: O=c1c2nn(-c3ccc(Cl)cc3)c(-c3ccccc3Cl)c2ncn1CC(F)(F)F
- pKi (Cannabinoid receptor 1 [1]): 7.55
- pKi (Cannabinoid receptor 2): < 5.00

SMILES: CC(C)n1cnc2c(-c3ccc(Cl)cc3)n(-c3ccccc3Cl)nc2c1=O
- pKi (Cannabinoid receptor 1 [1]): 7.68

SMILES: O=c1c2nn(-c3ccc(Cl)cc3)c(-c3ccccc3Cl)c2ncn1C1CCCCC1
- pKi (Cannabinoid receptor 1 [1]): 7.42
- pKi (Cannabinoid receptor 2): < 5.00

SMILES: O=c1c2nn(-c3ccccc3Cl)c(-c3ccc(Cl)cc3)c2ccn1CC(F)(F)F
- pKi (Cannabinoid receptor 1 [1]): 9.00
- pKi (Cannabinoid receptor 2): < 5.00
- pKi (Cannabinoid receptor 1 [2]): 9.00

SMILES: CCc1nc2c(-c3ccc(Cl)cc3)n(-c3ccccc3Cl)nc2c(=O)n1CC(F)(F)F
- pKi (Cannabinoid receptor 1 [1]): 9.00
- pKi (Cannabinoid receptor 2): < 5.00
- pKi (Cannabinoid receptor 1 [2]): 8.52

SMILES: CCn1cnc2c(-c3ccc(Cl)cc3)n(-c3ccccc3Cl)nc2c1=O
- pKi (Cannabinoid receptor 2): < 5.00

SMILES: CCC(CC)n1cnc2c(-c3ccc(Cl)cc3)n(-c3ccccc3Cl)nc2c1=O
- pKi (Cannabinoid receptor 1 [1]): 7.59

SMILES: O=c1c2nn(-c3ccccc3Cl)c(-c3ccc(Cl)cc3)c2ncn1C1CCCCC1
- pKi (Cannabinoid receptor 1 [1]): 7.70
- pKi (Cannabinoid receptor 2): < 5.00

SMILES: O=c1c2nc(-c3ccccc3Cl)n(-c3ccc(Cl)cc3)c2ncn1CC(F)(F)F
- pKi (Cannabinoid receptor 1 [1]): 9.00
- pKi (Cannabinoid receptor 2): < 5.00
- pKi (Cannabinoid receptor 1 [2]): 9.00

SMILES: CC(C)c1nc2c(-c3ccc(Cl)cc3)n(-c3ccccc3Cl)nc2c(=O)n1CC(F)(F)F
- pKi (Cannabinoid receptor 1 [1]): 8.22
- pKi (Cannabinoid receptor 2): < 5.00
- pKi (Cannabinoid receptor 1 [2]): 7.89

SMILES: CC(F)(F)Cn1cnc2c(-c3ccc(Cl)cc3)n(-c3ccccc3Cl)nc2c1=O
- pKi (Cannabinoid receptor 2): < 5.00

SMILES: O=c1c2nn(-c3ccccc3Cl)c(-c3ccc(Cl)cc3)c2ncn1CC(F)(F)F
- pKi (Cannabinoid receptor 2): < 5.00
- Activity (Mus musculus): Active
- Activity (Rattus norvegicus [3]): -23%
- Activity (Rattus norvegicus [4]): -32%
- Activity (Rattus norvegicus [5]): -78%
- clearance [6]: 45 mL/min/kg
- Vd [7]: 9.2 L/kg
- half-life [8]: 2.6 h
- bioavailability [9]: 62%
- clearance [10]: 0.54 mL/min/kg
- Vd [11]: 10 L/kg
- half-life [12]: 223 h

SMILES: O=c1c2nn(-c3ccccc3Cl)c(-c3ccc(Cl)cc3)c2ncn1N1CCCCC1
- pKi (Cannabinoid receptor 1 [1]): 7.92
- pKi (Cannabinoid receptor 2): < 5.00
- pKi (Cannabinoid receptor 1 [2]): 7.70

SMILES: O=c1c2nn(-c3ccccc3Cl)c(-c3ccc(Cl)cc3)c2cnn1CC(F)(F)F
- pKi (Cannabinoid receptor 1 [1]): 8.10
- pKi (Cannabinoid receptor 2): < 5.00
- pKi (Cannabinoid receptor 1 [2]): 8.40

SMILES: Cc1nc2c(-c3ccc(Cl)cc3)n(-c3ccccc3Cl)nc2c(=O)n1CC(F)(F)F
- pKi (Cannabinoid receptor 2): < 5.00
- Activity (Mus musculus): Active
- Activity (Rattus norvegicus [4]): -35%
- Activity (Rattus norvegicus [5]): -42%
- Activity (Rattus norvegicus [13]): -59%
- clearance [6]: 32 mL/min/kg
- Vd [7]: 7.7 L/kg
- half-life [8]: 4.7 h
- bioavailability [9]: 7%
- clearance [10]: 10 mL/min/kg
- Vd [11]: 17 L/kg
- half-life [12]: 39 h
